The test system of one data set is LLC-PK1. Nature of the data set: Cytotoxicity against pig LLC-PK1 cells assessed as cell viability after 48 hrs by neutral red uptake assay. The format is cell-based, Sus scrofa. The settings on record: llc-pk1, 48 h. The gist of the method:
(§1)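 Neutral red uptake assay on human cancer lines (SK-MEL, KB, BT-549, SK-OV-3) and noncancerous mammalian cells (VERO, LLC-PK1). Highest tested concentration was 10 µg/mL.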

The test system of the next data set is Vero. Description: Cytotoxicity against african green monkey Vero cells assessed as cell viability after 48 hrs by neutral red uptake assay. The format is cell-based. Conditions: chlorocebus sabaeus. The gist of the method: as §1
A further data set relates to SK-OV-3. Nature of the data set: Cytotoxicity against human SKOV3 cells assessed as cell viability after 48 hrs by neutral red uptake assay. The format is cell-based. Conditions: sk-ov-3, 48 h. The gist of the method: as §1
The next data set concerns KB. Nature of the data set: Cytotoxicity against human KB cells assessed as cell viability after 48 hrs by neutral red uptake assay. The format is cell-based. The gist of the method: as §1
For another data set, the system named is BT-549. Nature of the data set: Cytotoxicity against human BT549 cells assessed as cell viability after 48 hrs by neutral red uptake assay. Conditions: bt-549, 48 h. The format is cell-based. The gist of the method: as §1
A further data set relates to SK-MEL. Description: Cytotoxicity against human SK-MEL cells assessed as cell viability after 48 hrs by neutral red uptake assay. The data set is classed as cell-based. The gist of the method:
as §1

In another data set the test system is Escherichia coli. Nature of the data set: Antibacterial activity against Escherichia coli ATCC 35218 assessed as growth inhibition after 16-20 hrs by CLSI method. The format is functional, organism-based.
The test system of a further data set is Aspergillus fumigatus. Nature of the data set: Antifungal activity against Aspergillus fumigatus assessed as growth inhibition. The data set is classed as functional, organism-based.
The test system of another data set is Pichia kudriavzevii. Description: Antifungal activity against Candida krusei assessed as growth inhibition. The data set is classed as functional, organism-based.
A further data set has as its system Nakaseomyces glabratus. Nature of the data set: Antifungal activity against Candida glabrata assessed as growth inhibition. The format is functional, organism-based.
Another data set relates to Candida albicans. Description: Antifungal activity against Candida albicans assessed as growth inhibition. The format is functional, organism-based.
Another data set has as its system Cryptococcus neoformans. Description: Antifungal activity against Cryptococcus neoformans ATCC 90113 assessed as growth inhibition after 70-74 hrs by CLSI method. The data set is classed as functional, organism-based.
The mark [1] stands for this setting: Cryptococcus neoformans, ATCC 90113.
The mark [2] stands for this setting: Cryptococcus neoformans, ATCC 90113, read-out: IC50.

From ChEMBL document CHEMBL3132745, “Synthesis and Antimicrobial Activities of His(2-aryl)-Arg and Trp-His(2-aryl) Classes of Dipeptidomimetics” (Medchemcomm, 2014) come the findings set out here.

Values after ≈ are worked out from the molar mass of the structure shown. Active and inactive are the calls of the source. Residues, ends and D or L forms follow the SMILES beside them. *: point of attachment. Boc = CC(C)(C)OC(=O)*; NHBn = c1ccc(CN*)cc1

For the molecule `COC(=O)[C@H](CCCNC(=N)N)NC(=O)[C@@H](N)Cc1c[nH]c(-c2ccc(C(C)(C)C)cc2)n1`, the Activity in the data set with LLC-PK1, in the data set on Vero, in the data set with SK-OV-3, in the data set on KB, in the data set on BT-549 and with SK-MEL was greater than 10 µg/mL throughout. The “growth inhibition (GI)” value with Escherichia coli, with Aspergillus fumigatus, in the data set on Pichia kudriavzevii, with Nakaseomyces glabratus and with Candida albicans was “inactive” each time. Moreover, the minimum fungicidal concentration (MFC) in the data set with Cryptococcus neoformans (setting [1]) turned out to be 20 µg/mL (≈ 43.7 µM). In the data set with Cryptococcus neoformans (setting [1]), the MIC was determined as 20 µg/mL (≈ 43.7 µM). Further, the concentration for half-maximal inhibition (IC50) with Cryptococcus neoformans (setting [2]) was 10.2 µg/mL (≈ 22.2 µM).

Turning to `COC(=O)[C@H](Cc1c[nH]cn1)NC(=O)[C@H](Cc1c[nH]c2ccccc12)NC(=O)OC(C)(C)C` (Boc-Trp-His-OMe), the Activity with LLC-PK1, with Vero, in the data set with SK-OV-3, in the data set with KB, in the data set with BT-549 and with SK-MEL was greater than 10 µg/mL each time. For the same molecule, the “growth inhibition (GI)” value in the data set with Escherichia coli, with Aspergillus fumigatus, in the data set on Pichia kudriavzevii, in the data set with Nakaseomyces glabratus and in the data set with Candida albicans was “inactive” in each case. Further, in the data set on Cryptococcus neoformans, the half-inhibitory concentration (IC50) entry is listed as “Not Active”. The MFC entry in the data set with Cryptococcus neoformans was “inactive”. Also, the MIC entry in the data set on Cryptococcus neoformans was “inactive”.

Regarding `N[C@@H](Cc1c[nH]c2ccccc12)C(=O)N[C@@H](Cc1c[nH]cn1)C(=O)NCc1ccccc1` (H-Trp-His-NHBn), the Activity in the data set with LLC-PK1, in the data set on Vero, in the data set with SK-OV-3, in the data set with KB, with BT-549 and with SK-MEL was greater than 10 µg/mL throughout. Besides, the “growth inhibition (GI)” value in the data set on Escherichia coli, with Aspergillus fumigatus, with Pichia kudriavzevii, in the data set on Nakaseomyces glabratus and in the data set on Candida albicans was “inactive” in each case. Further, the IC50 result with Cryptococcus neoformans is on record as “Not Active”. Besides, in the data set with Cryptococcus neoformans, the MFC entry was “inactive”. The MIC entry in the data set with Cryptococcus neoformans is “inactive”.

Take `N=C(N)NCCC[C@H](NC(=O)[C@@H](N)Cc1c[nH]cn1)C(=O)NCc1ccccc1` (H-His-Arg-NHBn): the Activity with LLC-PK1, in the data set on Vero, in the data set with SK-OV-3, in the data set on KB, in the data set on BT-549 and with SK-MEL was greater than 10 µg/mL throughout. Besides, the “growth inhibition (GI)” value in the data set with Escherichia coli, in the data set on Aspergillus fumigatus, with Pichia kudriavzevii, in the data set on Nakaseomyces glabratus and with Candida albicans was “inactive” in each case. Moreover, the 50% inhibitory concentration (IC50) entry with Cryptococcus neoformans was “Not Active”. Also, in the data set on Cryptococcus neoformans, the MFC result was “inactive”. For the same molecule, in the data set with Cryptococcus neoformans, the MIC result was “inactive”.

With `COC(=O)[C@H](Cc1c[nH]c(-c2cccc3ccccc23)n1)NC(=O)[C@@H](N)Cc1c[nH]c2ccccc12`, the Activity in the data set on LLC-PK1, with Vero, in the data set on SK-OV-3, in the data set with KB, in the data set on BT-549 and in the data set on SK-MEL was greater than 10 µg/mL each time. Besides, the “growth inhibition (GI)” value in the data set on Escherichia coli, with Aspergillus fumigatus, in the data set on Pichia kudriavzevii, in the data set on Nakaseomyces glabratus and in the data set on Candida albicans was “inactive” throughout. Further, in the data set on Cryptococcus neoformans, the MFC entry is “inactive”. Moreover, in the data set with Cryptococcus neoformans, the MIC result was “inactive”. The concentration for half-maximal inhibition (IC50) in the data set with Cryptococcus neoformans (setting [2]) was 17.3 µg/mL (≈ 35.9 µM).

For `COC(=O)[C@H](CCCNC(=N)N)NC(=O)[C@@H](N)Cc1c[nH]c(-c2ccccc2)n1`, the Activity in the data set on LLC-PK1, in the data set with Vero, with SK-OV-3, in the data set on KB, with BT-549 and with SK-MEL was greater than 10 µg/mL in each case. The “growth inhibition (GI)” value in the data set on Escherichia coli, with Aspergillus fumigatus, with Pichia kudriavzevii, with Nakaseomyces glabratus and in the data set with Candida albicans was “inactive” throughout. Moreover, in the data set with Cryptococcus neoformans, the MFC result was “inactive”. Besides, the MIC entry with Cryptococcus neoformans is “inactive”. The IC50 in the data set on Cryptococcus neoformans (setting [2]) came to 10.6 µg/mL (≈ 26.3 µM).

Regarding `COc1ccc(-c2nc(C[C@H](NC(=O)[C@@H](N)Cc3c[nH]c4ccccc34)C(=O)NCc3ccccc3)c[nH]2)cc1`, the Activity in the data set with LLC-PK1, in the data set with Vero, in the data set on SK-OV-3, with KB, in the data set with BT-549 and with SK-MEL was greater than 10 µg/mL throughout. For the same molecule, the “growth inhibition (GI)” value in the data set on Escherichia coli, in the data set on Aspergillus fumigatus, in the data set with Pichia kudriavzevii, with Nakaseomyces glabratus and with Candida albicans was “inactive” throughout. Also, the MFC result in the data set with Cryptococcus neoformans was “inactive”. The MIC in the data set on Cryptococcus neoformans (setting [1]) turned out to be 10 µg/mL (≈ 18.6 µM). Further, the IC50 in the data set with Cryptococcus neoformans (setting [2]) turned out to be 10.8 µg/mL (≈ 20.2 µM).

`COC(=O)[C@H](CCCNC(=N)N)NC(=O)[C@H](Cc1c[nH]c(-c2ccc(C(C)(C)C)cc2)n1)NC(=O)OC(C)(C)C`: the Activity with LLC-PK1, in the data set on Vero, in the data set with SK-OV-3, in the data set with KB, in the data set on BT-549 and with SK-MEL was greater than 10 µg/mL each time. Also, the “growth inhibition (GI)” value with Escherichia coli, with Aspergillus fumigatus, in the data set on Pichia kudriavzevii, with Nakaseomyces glabratus and in the data set with Candida albicans was “inactive” throughout. In the data set on Cryptococcus neoformans, the IC50 entry is given as “Not Active”. The MFC result in the data set with Cryptococcus neoformans is “inactive”. In addition, the MIC result with Cryptococcus neoformans was “inactive”.

With `Cc1ccc(-c2nc(C[C@H](NC(=O)[C@H](Cc3c[nH]c4ccccc34)NC(=O)OC(C)(C)C)C(=O)NCc3ccccc3)c[nH]2)cc1`, the Activity in the data set on LLC-PK1, with Vero, with SK-OV-3, with KB, in the data set with BT-549 and with SK-MEL was greater than 10 µg/mL throughout. The “growth inhibition (GI)” value with Escherichia coli, in the data set on Aspergillus fumigatus, in the data set with Pichia kudriavzevii, with Nakaseomyces glabratus and in the data set with Candida albicans was “inactive” throughout. Besides, the half-maximal inhibitory concentration (IC50) entry in the data set with Cryptococcus neoformans is reported as “Not Active”. Further, in the data set on Cryptococcus neoformans, the MFC result was “inactive”. Besides, the MIC result with Cryptococcus neoformans is “inactive”.

Consider `CC(C)(C)OC(=O)N[C@@H](Cc1c[nH]c2ccccc12)C(=O)N[C@@H](Cc1c[nH]c(-c2cccc3ccccc23)n1)C(=O)NCc1ccccc1`, for which the Activity with LLC-PK1, in the data set on Vero, in the data set with SK-OV-3, with KB, in the data set with BT-549 and in the data set with SK-MEL was greater than 10 µg/mL throughout. In addition, the “growth inhibition (GI)” value in the data set with Escherichia coli, in the data set with Aspergillus fumigatus, in the data set on Pichia kudriavzevii, with Nakaseomyces glabratus and in the data set on Candida albicans was “inactive” each time. In addition, the half-maximal inhibitory concentration (IC50) entry with Cryptococcus neoformans was “Not Active”. For the same molecule, the MFC result in the data set with Cryptococcus neoformans is “inactive”. Besides, the MIC result in the data set on Cryptococcus neoformans was “inactive”.

On to `COC(=O)[C@H](Cc1c[nH]c(-c2ccc(OC)cc2)n1)NC(=O)[C@@H](N)Cc1c[nH]c2ccccc12`, for which the Activity with LLC-PK1, in the data set on Vero, with SK-OV-3, in the data set on KB, with BT-549 and with SK-MEL was greater than 10 µg/mL each time. For the same molecule, the “growth inhibition (GI)” value in the data set on Escherichia coli, in the data set with Aspergillus fumigatus, with Pichia kudriavzevii, with Nakaseomyces glabratus and in the data set on Candida albicans was “inactive” in each case. Also, the half-inhibitory concentration (IC50) entry with Cryptococcus neoformans is recorded as “Not Active”. Besides, the MFC result in the data set on Cryptococcus neoformans is “inactive”. For the same molecule, the MIC entry in the data set with Cryptococcus neoformans was “inactive”.

Consider `C[C@@H]1[C@H](O)[C@@H](C)/C=C/C=C/C=C/C=C/C=C/C=C/C=C/[C@H](O[C@@H]2O[C@H](C)[C@@H](O)[C@H](N)[C@@H]2O)C[C@@H]2O[C@](O)(C[C@@H](O)C[C@@H](O)[C@H](O)CC[C@@H](O)C[C@@H](O)CC(=O)O[C@H]1C)C[C@H](O)[C@H]2C(=O)O` [AMPHOTERICIN B], for which, in the data set with Cryptococcus neoformans (setting [1]), the MFC came out at 1.25 µg/mL (≈ 1.35 µM) and the minimum inhibitory concentration (MIC) was determined as 1.25 µg/mL (≈ 1.35 µM). In addition, the half-inhibitory concentration (IC50) with Cryptococcus neoformans (setting [2]) stood at 0.69 µg/mL (≈ 0.747 µM).

For orientation: MFC means the smallest concentration meeting the test's criterion for killing the fungus. For orientation: MIC means the least concentration at which growth counts as inhibited. The term IC50 denotes the concentration needed to halve the response being measured.
